Source: PubChem
NPY Y2 blocker – antagonists of human neuropeptide Y receptor Y2; P49146; AID 793; hit rate 0.99% among 140,000; NPY-Y2 expressing cells, antagonist mode; inhibition, % at 2.7 µM;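 further: 0% = vehicle with agonist challenge and 100% = reference antagonist with challenge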
NPY Y1 blocker – blocks the human neuropeptide Y Y1 receptor; P25929; HEK293-CNG Y1 cells, membrane potential fluorescence; NPY at EC95, then isoproterenol; inhibition, % at 3.6 µM; hit rate 1% among 200,000;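 active means inhibition above the campaign mean inhibition of all tested compounds plus 3 SD, cut at about 20% in these data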;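 further: 0% = DMSO wells given NPY plus isoproterenol and 100% = isoproterenol alone without NPY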
Target sequence (P25929 whole entry, looked up): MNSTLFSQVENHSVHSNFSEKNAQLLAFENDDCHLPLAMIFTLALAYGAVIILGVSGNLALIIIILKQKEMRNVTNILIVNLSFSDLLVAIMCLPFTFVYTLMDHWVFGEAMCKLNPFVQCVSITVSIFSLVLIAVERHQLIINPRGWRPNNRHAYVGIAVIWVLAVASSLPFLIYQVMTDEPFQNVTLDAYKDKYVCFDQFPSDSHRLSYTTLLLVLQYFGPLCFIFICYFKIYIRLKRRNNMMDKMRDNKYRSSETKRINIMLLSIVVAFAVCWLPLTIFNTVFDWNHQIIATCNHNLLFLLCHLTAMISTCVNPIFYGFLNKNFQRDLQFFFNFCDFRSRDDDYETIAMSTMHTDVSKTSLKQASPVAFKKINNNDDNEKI
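material = HEK293 cells with Y1 receptor plus CNG channel | also added = NPY 25 nM then isoproterenol 1 µM plus Ro 20-1724 25 µM | schedule = dye 3 h, compound 60 min room temperature, stimulation 45 min | measured by = membrane potential fluorescence | benchmarks = high control isoproterenol alone, low control NPY with isoproterenol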
NPY1 pot ag – potentiators or agonists of human neuropeptide Y receptor Y1; hit rate 0.37% among 220,000; AID 1304; activation, % at 3.6 µM; P25929; NPY-Y1 expressing cells, potentiator/agonist activation; in the data active means activation above about 33%, passing the limit was not always enough;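 further: cells stimulated with NPY at EC10 then isoproterenol at EC100; 0% = low agonist plus stimulus and 100% = saturating agonist plus stimulus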
NPY-Y2 PAM-ag – potentiates or activates human NPY-Y2 receptor. hit rate 0.45% among 220,000. AID 1359. activation, % at 3.6 µM. P49146. cells expressing NPY-Y2, potentiator/agonist read-out; in the data active means activation above about 27%;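 further: cells stimulated with NPY near EC25 plus isoproterenol at EC100; 0% = vehicle plus submaximal agonist and 100% = vehicle plus saturating agonist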
NPY-Y1 ant conf – confirmation of human neuropeptide Y receptor Y1 antagonists | shares compounds with NPY Y1 blocker | HEK293-CNG NPY-Y1, membrane potential fluorescence, cAMP; NPY challenge against isoproterenol-raised cAMP | inhibition, % at 3.6 µM | hit rate 21% among 1,200; in the data active means inhibition above about 20%;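 further: 0% = vehicle with agonist plus stimulus and 100% = stimulus alone without agonist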
NPY2 antag ctr – antagonizes human NPY-Y2, counter-screen to NPY-Y1 antagonists; AID 1255; hit rate 28% among 1,200; inhibition, % at 3.6 µM; HEK293 NPY-Y2 CNG membrane potential fluorescence, antagonism; cells given NPY, then isoproterenol; shares compounds with NPY Y1 blocker;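 further: 0% = DMSO with agonist challenge and 100% = reference antagonist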
* = called active by the depositor; . = no result given. Compounds with a hit are over-represented: about 1.8% of the library has one in this group of screens. Unless noted, no stated cut-off is given here; in the data, active means inhibition above about 17%; inactive means the rest.

SMILES	NPY Y2 blocker	NPY Y1 blocker	NPY1 pot ag	NPY-Y2 PAM-ag	NPY-Y1 ant conf	NPY2 antag ctr
COc1cc(Cn2c(-c3nonc3N)nc3ccccc32)ccc1C	14	30*	-60	-35	15	24*
Cn1cc(CN2CCN(Cc3ccccc3)CC2)c(-c2cccc(Cl)c2)n1	.	1	6	-19	.	.
Nc1ncncc1-c1ccc([N+](=O)[O-])cc1	2	2	-11	-3	.	.
CCN(Cc1ccccc1)C(c1ccncc1)c1nnnn1C(C)(C)C (centres undefined)	5	5	3	15	.	.
COc1ccc2c(c1)c(C(O)CN1CCC(Cc3ccccc3)CC1)c(C)n2C (centres undefined)	12	21*	0	2	10	10
Cc1cc(Cl)c(S(=O)(=O)N/N=C/c2ccc3c(c2)OCO3)c(Cl)c1	7	20*	-22	-5	9	14
Cc1nc(SCc2cccc(Oc3ccccc3)c2)n[nH]1	3	23*	23	11	6	34*
O=C(C1CCCN1S(=O)(=O)c1ccc(Cl)cc1)N1CCOCC1 (centres undefined)	2	2	-1	11	.	.
CCOC(=O)C1=C(C)N(C)C(C)=C(C(=O)OCC)C1c1ccc(Cl)cc1	9	13	-29	-1	.	.
COc1ccc(OCC(=O)O/N=C(\N)Cc2ccc(Cl)cc2)cc1	10	23*	-47	-13	7	7
COc1cc2c(cc1OC)CN(c1nc(CN3CCOCC3)nc3sc4c(c13)CCCC4)CC2	4	2	-52	-14	.	.
CN(CCC#N)C(=S)NC(=O)c1ccc(S(=O)(=O)N2CCOCC2)cc1	.	46*	10	4	0	0
COc1ccc(N(C)S(=O)(=O)c2cccc(C(=O)NC3CCCCC3C)c2)cc1 (centres undefined)	.	24*	33	-7	15	11
COc1ccc(-c2nc(C#N)c(NCCCN(C)C)o2)cc1OC	-2	1	-9	4	.	.
O=S(=O)(c1ccc2c(c1)OCCO2)N(Cc1ccc(F)cc1)Cc1nnc(-c2cccs2)o1	14	45*	-5	-16	14	8
Clc1cccc(Cl)c1CSc1cc2c(nn1)-c1ccccc1CC2	1	-2	-10	-5	.	.
COc1ccc(CCNC(=O)c2ccc(CN3CCC(Cc4ccccc4)CC3)cc2)cc1	0	5	7	2	.	.
Cn1c2ccccc2c2cc(/C=C(\NC(=O)c3ccccc3)C(=O)O)ccc21	.	.	-5	-7	.	.
COc1cccc(C(=O)NCC(=O)N/N=C/c2cccs2)c1	1	-1	-13	1	.	.
COc1ccc(S(=O)(=O)N2CCC(O)(c3cccnc3)CC2)cc1OC	.	3	3	-2	.	.
CCC1(C)Cc2ccccc2-c2[nH][nH]c(=O)c21 (centres undefined)	.	55*	-6	-3	18	4
O=c1c2ccccc2nc(-c2ccc(Br)cc2)n1Cc1ccccc1	5	24*	-86	-33	21*	32*
O=C(NCC1CCCO1)c1onc(CSc2cccc3ccccc23)c1C(=O)O (centres undefined)	12	16	-38	-52	.	.
Clc1ccc(CSc2nnc(-c3ccncc3)o2)cc1	3	8	-4	-2	.	.
c1ccc(CN(Cc2ccco2)C(c2ccncc2)c2nnnn2C2CCCC2)cc1 (centres undefined)	6	26*	0	-5	12	5
SMILES	NPY Y2 blocker	NPY Y1 blocker	NPY1 pot ag	NPY-Y2 PAM-ag	NPY-Y1 ant conf	NPY2 antag ctr
COc1cc2c(cc1NC(C)=O)CCCC2	0	-5	11	-2	.	.
COc1cccc(C2=NN(C(=O)c3ccc(C)o3)C(O)(C(F)(F)F)C2)c1 (centres undefined)	.	31*	-15	0	12	15
COc1ccc(-c2noc(CN3CCCCC3c3nccn3C)n2)cc1 (centres undefined)	.	42*	-25	-22	30*	14
OC(CCN1CCOCC1)(c1ccc(Cl)cc1)C1CCCCC1 (centres undefined)	8	11	-20	-18	.	.
Cc1ccc(S(=O)(=O)N2CCOCC2)cc1NC(=O)CN1CCC(Cc2ccccc2)CC1	.	30*	-9	-38	11	15
Cc1cc(C)nc(NC(=O)c2cc(Br)ccc2Cl)n1	.	0	-41	-2	.	.
Cc1nn(-c2ccccc2)c(Cl)c1/C=N/Nc1nncc(=O)[nH]1	.	.	-26	-19	.	.
COc1ccc(OC)c(/C=c2\sc3nc(-c4cccs4)nn3c2=O)c1	5	20*	-32	-9	3	2
Cc1ccc(-c2noc(COc3ccccc3C)n2)cc1	14	22*	-13	-2	9	13
Cn1c(C(=O)N(Cc2ccccc2)Cc2cccs2)cc2sccc21	7	21*	-25	-18	6	5
CN(c1ccccc1)P(=O)(N(C)c1ccccc1)N(C)c1ccccc1	.	34*	-23	12	30*	20*
COc1ccccc1NC(=O)/C=C/c1ccc2c(c1)OCO2	.	15	-9	-26	.	.
Nc1nn(-c2ccccc2)nc1C(=O)OCc1ccccc1F	.	30*	-27	-15	8	7
CCOC(=O)c1c(O)cc(C)[nH]c1=O	.	.	-9	-2	.	.
O=C(NNC(=S)Nc1ccc(F)c(Cl)c1)c1ccccc1Br	.	9	-16	4	.	.
Nc1ccc2nc(SCC(=O)N3CCOCC3)sc2c1	.	2	-2	-3	.	.
COc1ccc(-c2cc(C(F)(F)F)nc(S(=O)(=O)CCCC(=O)Nc3cccnc3Cl)n2)cc1OC	.	14	-24	-19	.	.
COc1ccc(CCn2c(SCCN3CCCCC3)nc3ccccc3c2=O)cc1OC	.	38*	-27	-27	16	18*
O=C(O)c1cc2c(ccc3ccccc32)o1	14	32*	-30	-21	13	15
COc1ccc(C(=O)C2CCCN(Cc3cccn3-c3ccccn3)C2)cc1F (centres undefined)	.	22*	55*	45*	14	-1
COc1ccc(C2=NOC(C(=O)NCc3ccccc3)C2)cc1 (centres undefined)	8	29*	-18	-12	13	19*
COCCN1Cc2cccc(C(=O)Nc3cc(OC)ccc3OC)c2C1=O	3	34*	-12	-2	27*	62*
Cc1ccsc1C(=O)C1CCCN(Cc2cc(F)ccc2-n2cccn2)C1 (centres undefined)	.	30*	-22	-34	8	12
COc1ccc(C2C(Oc3ccccc3)C(=O)N2c2cc(C)ccc2C)cc1OC (centres undefined)	10	22*	4	-4	19	9
CCOc1cc(C(=O)NCCCn2ccnc2)cc(OCC)c1OCC	2	-3	-17	4	.	.
